Consider twelve compounds from ChEMBL document CHEMBL4665633, “Cereblon versus VHL: Hijacking E3 ligases against each other using PROTACs” (Bioorg Med Chem, 2019).

Type in all cases: cell-based
Assay [1] addresses T1, Protein cereblon/von Hippel-Lindau disease tumor suppressor (Homo sapiens, UniProt P40337+Q96SW2). Put plainly: Protac activity at VHL/CRBN in human HeLa cells assessed as pVHL19 protein abundance at 10 nM after 4 hrs by Western blot analysis relative to DMSO. An outline of the steps:
(§1)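 HeLa cells (5 × 10⁵, DMEM + 10% FBS, 37 °C, 5% CO₂, ≤30 passages) seeded overnight, then treated 4 h with compound at single or graded concentrations (0.1% v/v DMSO final). RIPA lysates equalised by Bradford; SDS-PAGE and anti-CRBN/anti-VHL immunoblots; bands normalised to β-tubulin and expressed as % of mean DMSO vehicle. DC₅₀ from fit of band intensity versus log[concentration].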
Background: Immunoblotting shows a protein as a band on a membrane.

Assay [2] concerns the target T1, Protein cereblon/von Hippel-Lindau disease tumor suppressor. Put plainly: Protac activity at VHL/CRBN in human HeLa cells assessed as pVHL30 protein abundance at 10 nM after 4 hrs by Western blot analysis relative to DMSO. Summed up: as §1
Assay [3] has the same target. Put plainly: Protac activity at VHL/CRBN in human HeLa cells assessed as CRBN protein abundance at 10 nM after 4 hrs by Western blot analysis relative to DMSO. Summed up: as §1
Assay [4] shares this target. Put plainly: Protac activity at VHL/CRBN in human HeLa cells assessed as pVHL19 protein abundance at 1 uM after 4 hrs by Western blot analysis relative to DMSO. An outline of the steps: (§2)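 HeLa cells seeded overnight, then exposed to 1 µM compound (0.1% v/v DMSO final) over a time course. Cells were DPBS-washed and RIPA-lysed with protease inhibitors and benzonase; equal protein was loaded. Immunoblots for CRBN and VHL isoforms were quantified against β-tubulin and reported relative to the averaged 0.1% DMSO vehicle.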

For assay [5] the target is unchanged. Put plainly: Protac activity at VHL/CRBN in human HeLa cells assessed as pVHL30 protein abundance at 1 uM after 4 hrs by Western blot analysis relative to DMSO. Summed up: as §2
Assay [6] has the same target. Put plainly: Protac activity at VHL/CRBN in human HeLa cells assessed as CRBN protein abundance at 1 uM after 4 hrs by Western blot analysis relative to DMSO. An outline of the steps: as §2
For assay [7] the target is unchanged. Put plainly: Protac activity at VHL/CRBN in human HeLa cells assessed as induction of VHL degradation at 1 uM after 4 hrs by Western blot analysis. An outline of the steps:
as §1

Assay [8] shares this target. Put plainly: Protac activity at VHL/CRBN in human HeLa cells assessed as induction of CRBN degradation at 1 uM after 4 hrs by Western blot analysis relative to control. Summed up: as §1

Calls of active or inactive are those of the source. The rule behind the calls is not given here.

T1 sequence (P40337 whole entry, looked up): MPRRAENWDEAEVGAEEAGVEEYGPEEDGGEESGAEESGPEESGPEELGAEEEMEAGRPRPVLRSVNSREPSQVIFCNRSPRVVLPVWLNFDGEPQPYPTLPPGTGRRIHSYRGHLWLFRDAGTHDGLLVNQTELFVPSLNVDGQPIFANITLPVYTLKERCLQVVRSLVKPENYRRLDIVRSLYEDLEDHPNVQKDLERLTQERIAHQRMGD
T1 sequence (Q96SW2 whole entry, looked up): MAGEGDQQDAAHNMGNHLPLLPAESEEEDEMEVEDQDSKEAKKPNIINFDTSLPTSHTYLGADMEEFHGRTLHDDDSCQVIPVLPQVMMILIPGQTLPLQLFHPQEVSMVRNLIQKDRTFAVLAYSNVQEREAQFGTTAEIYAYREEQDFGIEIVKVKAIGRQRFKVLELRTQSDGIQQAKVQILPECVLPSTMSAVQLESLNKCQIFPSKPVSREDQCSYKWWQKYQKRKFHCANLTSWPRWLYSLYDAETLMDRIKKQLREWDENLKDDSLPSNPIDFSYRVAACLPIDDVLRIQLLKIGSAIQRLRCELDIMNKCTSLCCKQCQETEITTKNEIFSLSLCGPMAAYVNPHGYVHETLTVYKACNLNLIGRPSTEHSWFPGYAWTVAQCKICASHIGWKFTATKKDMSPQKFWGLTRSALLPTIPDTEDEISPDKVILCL

For `Cc1ncsc1-c1ccc(CNC(=O)[C@@H]2C[C@@H](O)CN2C(=O)[C@@H](NC(=O)C2(F)CC2)C(C)(C)SCCOCCOCCOCC(=O)NCCNc2cccc3c2C(=O)N(C2CCC(=O)NC2=O)C3=O)cc1` (stereo not given in full), the Activity in assay [1] turned out to be 87%; in assay [2], 75%; in assay [3], 78%; in assay [4], 121%; in assay [5] it was 104%; in assay [6] it was 71%. The result in assay [7] was inactive.

In the case of `Cc1ncsc1-c1ccc(CNC(=O)[C@@H]2C[C@@H](O)CN2C(=O)[C@@H](NC(=O)C2(F)CC2)C(C)(C)C)c(OCCOCCOCCOCCOCCOCC(=O)NCCNc2cccc3c2C(=O)N(C2CCC(=O)NC2=O)C3=O)c1` (stereo not given in full), the Activity was 89% in assay [1]; 76% in assay [2]; 86% in assay [3]; 103% in assay [4]; 77% in assay [5]; 46% in assay [6]. For the same compound, the Activity in assay [8] was found to be 54%. The outcome in assay [7] was inactive.

For the compound `Cc1ncsc1-c1ccc(CNC(=O)[C@@H]2C[C@@H](O)CN2C(=O)[C@@H](NC(=O)C2(F)CC2)C(C)(C)SCCCCC(=O)NCCNc2cccc3c2C(=O)N(C2CCC(=O)NC2=O)C3=O)cc1` (stereo not given in full), the Activity in assay [1] is 93%; in assay [2], 53%; in assay [3], 82%; in assay [4], 117%; in assay [5] it was 114%; in assay [6] it was 81%. Also, the outcome in assay [7] was inactive.

For the compound `Cc1ncsc1-c1ccc(CNC(=O)[C@@H]2C[C@@H](O)CN2C(=O)[C@@H](NC(=O)COCCCCCCOCC(=O)NCCNc2cccc3c2C(=O)N(C2CCC(=O)NC2=O)C3=O)C(C)(C)C)cc1` (stereo not given in full), the Activity in assay [1] amounted to 101%; in assay [2], 50%; in assay [3], 75%; in assay [4], 100%; in assay [5] it was 75%; in assay [6], 65%. Also, the result in assay [7] was inactive.

On to `Cc1ncsc1-c1ccc(CNC(=O)[C@@H]2C[C@@H](O)CN2C(=O)[C@@H](NC(=O)COCCOCCOCC(=O)NCCNc2cccc3c2C(=O)N(C2CCC(=O)NC2=O)C3=O)C(C)(C)C)cc1` (stereo not given in full), for which the Activity was found to be 94% in assay [1]; 104% in assay [2]; 91% in assay [3]; 102% in assay [4]; 89% in assay [5]; 91% in assay [6]. Further, the result in assay [7] was inactive.

`Cc1ncsc1-c1ccc(CNC(=O)[C@@H]2C[C@@H](O)CN2C(=O)[C@@H](NC(=O)COCCOCCOCCOCCOCC(=O)NCCNc2cccc3c2C(=O)N(C2CCC(=O)NC2=O)C3=O)C(C)(C)C)cc1` (stereo not given in full): the Activity was 92% in assay [1]; 53% in assay [2]; 81% in assay [3]; 103% in assay [4]; 95% in assay [5]; 94% in assay [6]. For the same compound, in assay [7], the result was inactive.

As to `Cc1ncsc1-c1ccc(CNC(=O)[C@@H]2C[C@@H](O)CN2C(=O)[C@@H](NC(=O)COCCOCCOCCOCC(=O)NCCNc2cccc3c2C(=O)N(C2CCC(=O)NC2=O)C3=O)C(C)(C)C)cc1` (stereo not given in full), the Activity in assay [1] came out at 98%; in assay [2], 67%; in assay [3], 91%; in assay [4], 103%; in assay [5], 101%; in assay [6], 94%. In assay [7], the outcome was inactive.

Take `Cc1ncsc1-c1ccc(CNC(=O)[C@@H]2C[C@@H](O)CN2C(=O)[C@@H](NC(=O)COCCOCCOCCOCCOCCOCC(=O)NCCNc2cccc3c2C(=O)N(C2CCC(=O)NC2=O)C3=O)C(C)(C)C)cc1` (stereo not given in full): the Activity in assay [1] turned out to be 93%; in assay [2] it was 80%; in assay [3] it was 85%; in assay [4], 97%; in assay [5] it was 96%; in assay [6] it was 86%. In addition, the result in assay [7] was inactive.

Turning to `Cc1ncsc1-c1ccc(CNC(=O)[C@@H]2C[C@@H](O)CN2C(=O)[C@@H](NC(=O)C2(F)CC2)C(C)(C)C)c(OCCCCC(=O)NCCNc2cccc3c2C(=O)N(C2CCC(=O)NC2=O)C3=O)c1` (stereo not given in full), the Activity in assay [1] was 100%; in assay [2] it was 64%; in assay [3], 80%; in assay [4] it was 134%; in assay [5], 126%; in assay [6], 95%. The result in assay [7] was inactive.

In the case of `Cc1ncsc1-c1ccc(CNC(=O)[C@@H]2C[C@@H](O)CN2C(=O)[C@@H](NC(=O)COCCOCCOCCOCCOCCOCCOCCOCCOCC(=O)NCCNc2cccc3c2C(=O)N(C2CCC(=O)NC2=O)C3=O)C(C)(C)C)cc1` (stereo not given in full), the Activity is 99% in assay [1]; 54% in assay [2]; 82% in assay [3]; 95% in assay [4]; 91% in assay [5]; 91% in assay [6]. Besides, the outcome in assay [7] was inactive.

As to `Cc1ncsc1-c1ccc(CNC(=O)[C@@H]2C[C@@H](O)CN2C(=O)[C@@H](NC(=O)C2(F)CC2)C(C)(C)C)c(OCCOCCOCCOCC(=O)NCCNc2cccc3c2C(=O)N(C2CCC(=O)NC2=O)C3=O)c1` (stereo not given in full), the Activity in assay [1] worked out at 97%; in assay [2], 76%; in assay [3], 94%; in assay [4], 115%; in assay [5], 113%; in assay [6], 71%. Moreover, the outcome in assay [7] was inactive.

For the compound `Cc1ncsc1-c1ccc(CNC(=O)[C@@H]2C[C@@H](O)CN2C(=O)[C@@H](NC(=O)C2(F)CC2)C(C)(C)SCCOCCOCCOCCOCCOCC(=O)NCCNc2cccc3c2C(=O)N(C2CCC(=O)NC2=O)C3=O)cc1` (stereo not given in full), the Activity in assay [1] was found to be 89%; in assay [2] it was 87%; in assay [3] it was 82%; in assay [4] it was 112%; in assay [5], 110%; in assay [6], 68%. For the same compound, the result in assay [7] was inactive.
